ChEMBL document CHEMBL3351741, “Fused heterocycles bearing bridgehead nitrogen as potent HIV-1 NNRTIs. Part 2: discovery of novel [1,2,4]Triazolo[1,5-a]pyrimidines using a structure-guided core-refining approach” (Eur J Med Chem, 2014)

Experiments:
[1] = Selectivity index, ratio of CC50 for mock-infected human MT4 cells to EC50 for HIV-1 3B infected in human MT4 cells; format: toxicity, cell-based; conditions: mock-infected and infected with HIV-1 3B, read-out: Ratio CC50/EC50
Outline: (§1)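 MT-4 cells resuspended at 6 × 10⁵ cells/ml, infected with HIV-1 IIIB, RES056 or HIV-2 ROD at 100-300 CCID50, or mock-infected; test compounds added from 10× stocks. After 5 days, viability read by MTT at 540 and 690 nm, median OD of two or three wells. EC50 = 50% protection from cytopathicity; CC50 = 50% viability loss in mock-infected cells; SI = CC50/EC50.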

[2] = tested on: Human immunodeficiency virus 1; test: Antiviral activity against HIV-1 3B infected in human MT4 cells assessed as protection from viral cytopathicity after 5 days by MTT assay; format: functional, organism-based; conditions: Human immunodeficiency virus 1, 3B, MT4, 120 h
Outline: (§2)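 MT-4 cells (6 × 10⁵ cells/ml) infected with HIV-1 IIIB or HIV-2 ROD stock at 100-300 CCID₅₀; compounds added as 10× stocks. After 5 days, viability read by MTT reduction at 540 and 690 nm, using median OD of two or three wells. EC₅₀ is the concentration giving 50% protection from viral cytopathicity.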

[3] = Selectivity index, ratio of CC50 for mock-infected human MT4 cells to EC50 for HIV-2 ROD infected in human MT4 cells; format: toxicity, cell-based; conditions: mock-infected and infected with HIV-2 ROD, read-out: Ratio CC50/EC50; outline: as §1
[4] = Cytotoxicity against mock-infected human MT4 cells after 5 days by MTT assay; format: cell-based
Outline: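 Mock-infected MT-4 cells (6 × 10⁵ cells/ml) received culture medium in place of virus and were exposed to compounds added as 10× stocks. After 5 days, viability was read by MTT at 540 and 690 nm, using median OD of two or three wells. CC₅₀ is the concentration cutting viability by 50%. '>' marks the highest concentration tested without cytotoxicity.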

[5] = tested on: Human immunodeficiency virus 1; test: Antiviral activity against HIV-1 RES056 harboring RT K103N/Y181C double mutant infected in human MT4 cells assessed as protection from viral cytopathicity after 5 days by MTT assay; format: functional, organism-based; conditions: Human immunodeficiency virus 1, RES056, MT4, 120 h; outline: as §1
[6] = tested on: Human immunodeficiency virus 2; test: Antiviral activity against HIV-2 ROD infected in human MT4 cells assessed as protection from viral cytopathicity after 5 days by MTT assay; format: functional, organism-based; conditions: Human immunodeficiency virus 2, ISOLATE ROD, MT4, 120 h; outline: as §2
[7] = Selectivity index, ratio of CC50 for mock-infected human MT4 cells to EC50 for HIV-1 RES056 harboring RT K103N/Y181C double mutant infected in human MT4 cells; format: toxicity, cell-based; conditions: read-out: Ratio CC50/EC50; outline: as §1
[8] = tested on: Human immunodeficiency virus 1; test: Antiviral activity against HIV-1 harboring RT Y188L mutant; format: functional, organism-based
[9] = tested on: Human immunodeficiency virus 1; test: Antiviral activity against HIV-1 harboring RT Y181C mutant; format: functional, organism-based
[10] = tested on: Human immunodeficiency virus 1; test: Antiviral activity against HIV-1 harboring RT K103N/Y181C double mutant; format: functional, organism-based
[11] = tested on: Human immunodeficiency virus 1; test: Antiviral activity against HIV-1 harboring wild-type reverse transcriptase; format: functional, organism-based
[12] = molecular target: Human immunodeficiency virus type 1 reverse transcriptase (Human immunodeficiency virus 1, UniProt Q72547); test: Inhibition of purified recombinant HIV-1 reverse transcriptase after 1 hr using biotin-labeled dUTP by digoxigenin-peroxidase assay
Outline: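 Kit-based colorimetric ELISA with recombinant wild-type HIV-1 RT, poly(A)·oligo(dT)15 template/primer, dNTPs including digoxigenin- and biotin-labeled dUTP, in lysis buffer ± inhibitor, incubated 1 h at 37 °C. Product captured on streptavidin, detected with anti-DIG-peroxidase and ABTS, absorbance at 405 nm. Several concentrations tested; % inhibition taken relative to the no-inhibitor sample.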

Row | Compound | selectivity ratio [1] | EC50 [2] | selectivity ratio [3] | CC50 at 120 h [4] | EC50 [5] | EC50 [6] | selectivity ratio [7] | EC50 [8] | EC50 [9] | EC50 [10] | EC50 [11] | IC50 [12]
1 | Cc1cc(Cl)cc(C)c1Oc1cc(Nc2ccc(C#N)cc2)nc2ncnn12 | 256 | 0.4 µM | < 1 | 104 µM | > 104 µM | > 104 µM | < 1 |  |  |  |  | 
2 | Cc1cccc(C)c1Nc1cc(Nc2ccc(C#N)cc2)nc2ncnn12 | 127 | 2.1 µM | < 1 | 272 µM | > 272 µM | > 272 µM | < 1 |  |  |  |  | 
3 | Cc1cc(C)c(Oc2cc(Nc3ccc(C#N)cc3)n3ncnc3n2)c(C)c1 | 1450 | 0.07 µM | < 1 | 106 µM | ≥ 50 µM | > 106 µM | ≤ 2 |  |  |  |  | 
4 | N#Cc1ccc(Nc2cc(Oc3c(F)cc(F)cc3F)nc3ncnn23)cc1 | < 1 | > 174 µM | < 1 | 174 µM | > 174 µM | > 174 µM | < 1 |  |  |  |  | 
5 | Cc1ccc(Nc2cc(Oc3c(C)cc(C)cc3C)n3ncnc3n2)cc1 | 649 | 0.07 µM | < 1 | 47 µM | > 47 µM | > 47 µM | < 1 |  |  |  |  | 
6 | Cc1cccc(C)c1Oc1cc(Nc2ccc(C#N)cc2)n2ncnc2n1 | 170 | 1.5 µM | < 1 | 253 µM | > 253 µM | > 253 µM | < 1 |  |  |  |  | 
7 | Cc1cc(C)c(Oc2cc(Nc3ccc(C#N)cc3)nc3ncnn23)c(C)c1 | 3200 | 0.05 µM | < 1 | 164 µM | > 164 µM | > 164 µM | < 1 |  |  |  |  | 
8 | Cc1cc(C)c(Oc2cc(Nc3ccc(Cl)cc3)nc3ncnn23)c(C)c1 | 864 | 0.05 µM | < 1 | 46 µM | > 46 µM | > 46 µM | < 1 |  |  |  |  | 
9 | N#Cc1ccc(Nc2cc(Oc3c(Cl)cc(Cl)cc3Cl)n3ncnc3n2)cc1 | 47 | 0.6 µM | < 1 | 29 µM | > 29 µM | > 29 µM | < 1 |  |  |  |  | 
10 | Cc1cc(Br)cc(C)c1Oc1cc(Nc2ccc(C#N)cc2)n2ncnc2n1 | 427 | 0.3 µM | < 1 | 128 µM | > 128 µM | > 128 µM | < 1 |  |  |  |  | 
11 | N#Cc1ccc(Nc2cc(Oc3c(Cl)cccc3Cl)n3ncnc3n2)cc1 | 44 | 3.4 µM | < 1 | 150 µM | > 150 µM | > 150 µM | < 1 |  |  |  |  | 
12 | Cc1cc(C)c(Nc2cc(Nc3ccc(C#N)cc3)nc3ncnn23)c(C)c1 | 8990 | 0.02 µM | < 1 | 190 µM | 7.6 µM | > 190 µM | 25 |  |  |  |  | 
13 | Cc1cc(Br)cc(C)c1Oc1cc(Nc2ccc(C#N)cc2)nc2ncnn12 | 579 | 0.23 µM | < 1 | 136 µM | > 136 µM | > 136 µM | < 1 |  |  |  |  | 
14 | Cc1cc(C#N)cc(C)c1Oc1nc(Nc2ccc(C#N)cc2)nc2[nH]ccc12 |  |  |  |  |  |  |  | 0.004 µM | 0.0045 µM | 0.0078 µM | 0.00016 µM | 
15 | COc1ccc(Nc2cc(Oc3c(C)cc(C)cc3C)n3ncnc3n2)cc1 | 165 | 0.2 µM | < 1 | 37 µM | > 37 µM | > 37 µM | < 1 |  |  |  |  | 
16 | N#Cc1ccc(Nc2cc(Oc3c(Br)cc(Br)cc3Br)n3ncnc3n2)cc1 | 142 | 0.3 µM | < 1 | 47 µM | > 47 µM | > 47 µM | < 1 |  |  |  |  | 
17 | N#Cc1ccc(Nc2cc(Oc3c(Cl)cc(Cl)cc3Cl)nc3ncnn23)cc1 | 109 | 0.3 µM | < 1 | 32 µM | > 32 µM | > 32 µM | < 1 |  |  |  |  | 
18 | Cc1cc(C#N)cc(C)c1Oc1cc(Nc2ccc(C#N)cc2)nc2ncnn12 | 182 | 1.2 µM | < 1 | 224 µM | > 224 µM | > 224 µM | < 1 |  |  |  |  | 0.39 µM
19 | Cc1cc(Br)c(Oc2cc(Nc3ccc(C#N)cc3)nc3ncnn23)c(Br)c1 | 3620 | 0.05 µM | < 1 | 192 µM | > 192 µM | > 192 µM | < 1 |  |  |  |  | 
20 | CC(C)Nc1cccnc1N1CCN(C(=O)c2cc3cc(NS(C)(=O)=O)ccc3[nH]2)CC1 [DELAVIRDINE] | > 494 | 0.07 µM |  | > 36 µM | > 36 µM |  | 1 |  |  |  |  | 
21 | Cc1ccnc2c1NC(=O)c1cccnc1N2C1CC1 [NEVIRAPINE] | > 14 | 0.15 µM |  | > 15 µM | 2.9 µM |  | > 5 |  |  |  |  | 
22 | Cc1cc(C#N)cc(C)c1Oc1nc(Nc2ccc(C#N)cc2)nc2cc[nH]c12 |  |  |  |  |  |  |  | 0.0011 µM | 0.0014 µM | 0.0038 µM | 0.00025 µM | 
23 | Cc1cc(C)c(Oc2cc(Nc3ccc([N+](=O)[O-])cc3)nc3ncnn23)c(C)c1 | 57 | 0.6 µM | < 1 | 33 µM | > 33 µM | > 33 µM | < 1 |  |  |  |  | 
24 | Cc1cccc(C)c1Oc1cc(Nc2ccc(C#N)cc2)nc2ncnn12 | 182 | 1.3 µM | < 1 | 233 µM | > 233 µM | > 233 µM | < 1 |  |  |  |  | 
